Laboratory results published in ChEMBL document CHEMBL2384910, “Lead optimization of 5-amino-6-(2,2-dimethyl-5-oxo-4-phenylpiperazin-1-yl)-4-hydroxyhexanamides to reduce a cardiac safety issue: discovery of DS-8108b, an orally active renin inhibitor” (Bioorg Med Chem, 2013).
Substitutions are numbered along the chain they refer to. pIC50: −log10 of the molar value. Calls of active or inactive are those of the source. The rule behind the calls is not given here.

Tests used:
[1] = Half life in cynomolgus monkey at 3 mg/kg, po by HPLC-MS/MS analysis; format: ADME, organism-based, Macaca fascicularis; set-up: dose 3 mg/kg, route oral; conditions: in vivo
In short: (§1)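 Blood sampled over 24 h, at least 7 time points; plasma levels by HPLC-MS/MS; parameters from non-compartmental analysis of concentration-time curves.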

Heart [2] = experiment: Cardiotoxicity in anesthetized New Zealand White rabbit heart assessed as ventricular tachycardia and ventricular fibrillation at 30 uM after 20 mins; format: toxicity, tissue-based, Oryctolagus cuniculus
In short: (§2)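 Isolated Langendorff-perfused hearts from female NZW rabbits anesthetized with thiopental 30 mg/kg iv; heart excised into chilled Krebs-Henseleit solution. After parameters stabilized, compound perfused at 10, 30 and 100 µM for 20 min; ECG changes expressed as % change from baseline.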

Cynomolgus monkey [3] = experiment: Cardiotoxicity in telemetered cynomolgus monkey assessed as ventricular tachycardia at 50 mg/kg, po; format: toxicity, organism-based, Macaca fascicularis, Cardiac ventricle; set-up: dose 50 mg/kg, route oral; conditions: in vivo
Renin [4] = target: T1, Renin (Homo sapiens, UniProt P00797); experiment: Inhibition of human recombinant renin using Arg-Glu(EDANS)-Ile-His-Pro-Phe-His-Leu-Val-Ile-His-Thr-Lys (DABCYL)-Arg as substrate incubated for 10 mins prior to substrate addition measured after 90 mins by fluorescence assay
T1 sequence (P00797 whole entry): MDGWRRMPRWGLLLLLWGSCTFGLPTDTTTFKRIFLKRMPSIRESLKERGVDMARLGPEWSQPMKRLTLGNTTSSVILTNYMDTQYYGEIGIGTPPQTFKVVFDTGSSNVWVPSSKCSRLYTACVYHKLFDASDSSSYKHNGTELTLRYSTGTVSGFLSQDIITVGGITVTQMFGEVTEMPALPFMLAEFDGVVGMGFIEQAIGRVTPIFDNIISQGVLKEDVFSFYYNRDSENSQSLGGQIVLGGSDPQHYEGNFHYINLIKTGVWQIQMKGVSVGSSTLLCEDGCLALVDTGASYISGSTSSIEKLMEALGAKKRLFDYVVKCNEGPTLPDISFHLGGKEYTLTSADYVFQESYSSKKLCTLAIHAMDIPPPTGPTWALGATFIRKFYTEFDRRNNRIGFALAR
In short: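 Trypsin-activated recombinant human renin in 50 mM Tris-HCl pH 7.9, 100 mM NaCl, preincubated with compound 10 min at room temperature; FRET substrate Arg-Glu(EDANS)…Lys(DABCYL)-Arg added, 90 min at 37 °C.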

Renin [5] = target: T2, Renin (Macaca fascicularis, UniProt Q6DLS0); experiment: Inhibition of renin in cynomolgus monkey plasma after 1 hr by RIA
T2 sequence (Q6DLS0 whole entry): T1 sequence (P00797 whole entry) with T68A, I214L, S235A
In short: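 Pooled mixed-gender EDTA cynomolgus monkey plasma with pH adjusting solution and Inhibitor A, compound in 1% DMSO final, incubated 1 h at 37 °C. Angiotensin I by competitive RIA; uninhibited and 4 °C controls define % inhibition; IC50 from four-parameter fit; ratio is compound IC50 over aliskiren IC50 in same plasma batch; ≥2 replicates.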

[6] = Volume of distribution at steady state in cynomolgus monkey at 1 mg/kg, iv by HPLC-MS/MS analysis; format: ADME, organism-based, Macaca fascicularis; set-up: dose 1 mg/kg, route intravenous; conditions: in vivo, read-out: Vdss
Rattus norvegicus [7] = species: Rattus norvegicus; experiment: Displacement of [3H]batrachotoxin from sodium channel (site 2) in Wistar rat brain at 10 uM relative to control; format: tissue-based
In short: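 Rat brain membranes in modified Tris–HCl buffer, pH 7.4, incubated 1 h at 37 °C with 5 nM [3H]batrachotoxin plus test compound. Nonspecific binding defined with excess veratridine. Binding affinity is expressed as percent inhibition relative to vehicle control.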

[8] = Cmax in cynomolgus monkey at 3 mg/kg, po by HPLC-MS/MS analysis; format: ADME, organism-based, Macaca fascicularis; set-up: dose 3 mg/kg, route oral; conditions: in vivo; in short: as §1
Rattus norvegicus [9] = experiment: Cardiotoxicity in iv bolus dosed Sprague-Dawley rat electrophysiology model assessed as QRS complex abnormalities; format: toxicity, organism-based; conditions: in vivo
In short: (§3)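 Male Sprague-Dawley rats anesthetized with inactin 100 mg/kg ip; surface lead II ECG recorded continuously. Compounds given as iv bolus via right jugular vein catheter after stabilization; QRS complex abnormality scored as no, moderate or severe change; n = 2 at 10 mg/kg.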

Rattus norvegicus [10] = experiment: Cardiotoxicity in Sprague-Dawley rat electrophysiology model assessed as QRS complex abnormalities at 10 mg/kg, iv by ECG analysis; format: toxicity, organism-based; set-up: dose 10 mg/kg, route intravenous; conditions: in vivo; in short: as §3
Heart [11] = experiment: Cardiotoxicity in anesthetized New Zealand White rabbit heart assessed as prolongation of heart rate at 10 uM after 20 mins relative to baseline; format: toxicity, tissue-based, Oryctolagus cuniculus; in short: as §2
[12] = Clearance in cynomolgus monkey at 1 mg/kg, iv by HPLC-MS/MS analysis; format: ADME, organism-based, Macaca fascicularis; set-up: dose 1 mg/kg, route intravenous; conditions: in vivo
[13] = Oral bioavailability in cynomolgus monkey at 3 mg/kg by HPLC-MS/MS analysis; format: ADME, organism-based, Macaca fascicularis; conditions: in vivo; in short: as §1
Heart [14] = experiment: Cardiotoxicity in anesthetized New Zealand White rabbit heart assessed as prolongation of QTc interval at 10 uM after 20 mins relative to baseline; format: toxicity, tissue-based, Oryctolagus cuniculus; in short: as §2
Rattus norvegicus [15] = experiment: Toxicity in Sprague-Dawley rat electrophysiology model assessed as mortality at 3 to 10 mg/kg, iv; format: organism-based; set-up: dose 3-10 mg/kg, route intravenous; conditions: in vivo
Cynomolgus monkey [16] = experiment: Inhibition of renin in furosemide pretreated cynomolgus monkey assessed as reduction in mean arterial blood pressure at 3 mg/kg, po; format: functional, organism-based; set-up: dose 3 mg/kg; conditions: Macaca fascicularis
In short: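 Conscious freely moving telemetered cynomolgus monkeys (n = 6), furosemide 5 mg/kg/day im for 3 days before dosing; fasted from morning, fed ≥8 h post-dose. Oral 1, 3, 10 mg/kg or 1% methylcellulose, crossover design; arterial pressure recorded from −3 to 24 h; hourly mean MAP; mean ± SEM.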

Heart [17] = experiment: Cardiotoxicity in anesthetized New Zealand White rabbit heart assessed as prolongation of […] at 10 uM after 20 mins relative to baseline; format: toxicity, tissue-based, Oryctolagus cuniculus; in short: as §2
Cynomolgus monkey [18] = experiment: Cardiotoxicity in telemetered cynomolgus monkey assessed as ventricular fibrillation at 50 mg/kg, po; format: toxicity, organism-based, Macaca fascicularis, Cardiac ventricle; set-up: dose 50 mg/kg, route oral; conditions: in vivo
Cynomolgus monkey [19] = experiment: Inhibition of renin in furosemide pretreated cynomolgus monkey plasma at 3 mg/kg, po; format: functional, organism-based; set-up: dose 3 mg/kg; conditions: Macaca fascicularis
In short: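 Cynomolgus monkeys pretreated with furosemide given single oral dose 1, 3 or 10 mg/kg or vehicle 1% methylcellulose. Venous blood into EDTA-2Na tubes at 1, 2, 4, 8, 24 h, chilled, centrifuged cold, plasma frozen; plasma renin activity by radioimmunoassay.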

Heart [20] = experiment: Cardiotoxicity in anesthetized New Zealand White rabbit heart assessed as prolongation of QRS width at 10 uM after 20 mins relative to baseline; format: toxicity, tissue-based, Oryctolagus cuniculus; in short: as §2
[21] = target: T3, Renin (Macaca fascicularis) (UniProt Q6DLS0); experiment: Ratio of compound IC50 to aliskiren IC50 for renin in cynomolgus monkey plasma
T3 sequence (whole entry): T1 sequence (P00797 whole entry) with T68A, I214L, S235A

[22] = AUC (0 to 24 hrs) in cynomolgus monkey at 3 mg/kg, po by HPLC-MS/MS analysis; format: ADME, organism-based, Macaca fascicularis; set-up: time < 24 hr, dose 3 mg/kg, route oral; conditions: plasma; in short: as §1
Heart [23] = experiment: Cardiotoxicity in anesthetized New Zealand White rabbit heart assessed as prolongation of […] at 30 uM after 20 mins relative to baseline; format: toxicity, tissue-based, Oryctolagus cuniculus; in short: as §2
Heart [24] = experiment: Cardiotoxicity in anesthetized New Zealand White rabbit heart assessed as prolongation of QRS width at 30 uM after 20 mins relative to baseline; format: toxicity, tissue-based, Oryctolagus cuniculus; in short: as §2
Heart [25] = experiment: Cardiotoxicity in anesthetized New Zealand White rabbit heart assessed as prolongation of QTc interval at 30 uM after 20 mins relative to baseline; format: toxicity, tissue-based, Oryctolagus cuniculus; in short: as §2
Heart [26] = experiment: Cardiotoxicity in anesthetized New Zealand White rabbit heart assessed as prolongation of heart rate at 30 uM after 20 mins relative to baseline; format: toxicity, tissue-based, Oryctolagus cuniculus; in short: as §2
Rattus norvegicus [27] = experiment: Cardiotoxicity in Sprague-Dawley rat electrophysiology model assessed as QRS complex abnormalities at 10 mg/kg, iv; format: toxicity, organism-based; set-up: dose 10 mg/kg, route intravenous; conditions: in vivo; in short: as §3

SMILES	pIC50 (Renin [4])	pIC50 (Renin [5])	Activity (Rattus norvegicus [10])	Ratio IC50 [21]	other results
CC(C)[C@H](C[C@H](O)[C@@H](N)CN1CC(=O)N(c2ccccc2Cl)CC1(C)C)C(=O)NCC(C)(C)C.O=C(O)/C=C/C(=O)O	9.00	8.52	Toxic	0.5	half-life [1]: 15.3 h; Activity (Heart [2]): Toxic; Activity (Cynomolgus monkey [3]): Toxic; Vd [6]: 23.5 L/kg; Activity (Rattus norvegicus [7]): 87%; Cmax [8]: 111 ng/mL; Activity (Rattus norvegicus [9]): Dose-dependent effect; Activity (Heart [11]): -4.6%; clearance [12]: 28.4 mL/min/kg; bioavailability [13]: 26.4%; Activity (Heart [14]): -1.5%; Activity (Rattus norvegicus [15]): Toxic; inhibition (Cynomolgus monkey [16]): Active; Activity (Heart [17]): 68.9%; Activity (Cynomolgus monkey [18]): Toxic; inhibition (Cynomolgus monkey [19]): Active; Activity (Heart [20]): 15.6%; AUC(0-t) at 24 h [22]: 460 ng·h/mL
CC[C@H](C[C@H](O)[C@@H](N)CN1CC(=O)N(c2ccccc2Cl)CC1(C)C)C(=O)NCC(C)(C)CO.O=C(O)/C=C/C(=O)O	8.80	8.28	Non-toxic	0.8	Activity (Heart [23]): 3.4%; Activity (Heart [11]): -3.5%; Activity (Heart [24]): 1.7%; Activity (Heart [14]): -2.1%; Activity (Heart [25]): -5.4%; Activity (Heart [17]): -7.8%; Activity (Heart [20]): 3.8%; Activity (Heart [26]): -4.3%
CCN(CC)CC(=O)Nc1c(C)cccc1C [LIDOCAINE]	–	–	–	–	Activity (Rattus norvegicus [27]): Toxic
CC(C)[C@H](C[C@H](O)[C@@H](N)CN1CC(=O)N(c2ccccc2Cl)CC1(C)C)C(=O)Nc1ccc(F)cn1.O=C(O)/C=C/C(=O)O	9.05	8.47	Toxic	0.5	Activity (Heart [2]): Toxic; Activity (Heart [11]): -3.7%; Activity (Heart [14]): 13.5%; Activity (Heart [17]): 64.1%; Activity (Heart [20]): 74.7%
CC[C@H](C[C@H](O)[C@@H](N)CN1CC(=O)N(c2ccccc2Cl)CC1(C)C)C(=O)NC1C2CC3CC1CC(C(N)=O)(C3)C2.O=C(O)/C=C/C(=O)O (stereo partly drawn)	8.89	8.92	–	0.5	Cmax [8]: 19 ng/mL; AUC(0-t) at 24 h [22]: 90 ng·h/mL
CC(C)[C@H](C[C@H](O)[C@@H](N)CN1CC(=O)N(c2ccccc2Cl)CC1(C)C)C(=O)N[C@H]1CC[C@H](O)CC1.O=C(O)/C=C/C(=O)O	8.85	8.37	Non-toxic	0.8	Cmax [8]: 19 ng/mL; AUC(0-t) at 24 h [22]: 75 ng·h/mL
CN1CC(=O)N(c2ccccc2Cl)CC1(C)C	–	–	–	–	Activity (Rattus norvegicus [27]): Non-toxic
CC(C)[C@H](C[C@H](O)[C@@H](N)CN1CC(=O)N(c2ccccc2Cl)CC1(C)C)C(=O)Nc1ccncc1.O=C(O)/C=C/C(=O)O	8.80	7.82	Toxic	1.5	–
CC(C)[C@H](C[C@H](O)[C@@H](N)CN1CC(=O)N(c2ccccc2Cl)CC1(C)C)C(=O)Nc1ccc(F)c(F)c1.O=C(O)/C=C/C(=O)O	8.72	7.68	Toxic	4.5	–
CC(C)[C@H](C[C@H](O)[C@@H](N)CN1CC(=O)N(c2cc(F)ccc2Cl)CC1(C)C)C(=O)N[C@H]1C2CC3CC1C[C@](O)(C3)C2.O=C(O)/C=C/C(=O)O	8.72	8.11	Non-toxic	0.7	–
CC(C)CNC(=O)[C@@H](C[C@H](O)[C@@H](N)CN1CC(=O)N(c2ccccc2Cl)CC1(C)C)C(C)C.O=C(O)/C=C/C(=O)O	8.85	8.40	Toxic	0.7	–
CC[C@H](C[C@H](O)[C@@H](N)CN1CC(=O)N(c2ccccc2Cl)CC1(C)C)C(=O)Nc1ccc(C)cc1.O=C(O)/C=C/C(=O)O	8.49	7.55	Toxic	4.5	–
CC(C)[C@H](C[C@H](O)[C@@H](N)CN1CC(=O)N(c2ccccc2Cl)CC1(C)C)C(=O)NC12CC3CC(CC(O)(C3)C1)C2.O=C(O)/C=C/C(=O)O	8.70	8.19	Toxic	0.7	–
CC(C)[C@H](C[C@H](O)[C@@H](N)CN1CC(=O)N(c2ccccc2Cl)CC1(C)C)C(=O)Nc1ccc(F)cc1F.O=C(O)/C=C/C(=O)O	8.70	7.85	Toxic	3	–
CC(C)[C@H](C[C@H](O)[C@@H](N)CN1CC(=O)N(c2ccccc2Cl)CC1(C)C)C(=O)Nc1ccccc1.O=C(O)/C=C/C(=O)O	8.85	8.04	Toxic	1.3	–
